From ChEMBL document CHEMBL1147950, “Polyphenols based on isoflavones as inhibitors of Helicobacter pylori urease” (Bioorg Med Chem, 2007)
Where “and” joins values, the source holds several entries; their conditions need not be identical. Equal entries are not always repeated.

Experiments:
[1] = biological target: Urease subunit alpha/Urease subunit beta (Helicobacter pylori (strain ATCC 700392 / 26695) (Campylobacterpylori)) (UniProt P69996+P14916); experiment: Inhibition of Helicobacter pylori ATCC 43504 urease at 400 ug/mL after 3 hrs pre-incubation
Summary of the method: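 Urease from H. pylori ATCC 43504 cultured 24 h at 37 °C in brucella broth with 10% heat-inactivated horse serum, microaerobic (5% O2, 10% CO2, 85% N2). 4 U enzyme preincubated with test compound 3 h at room temperature. Activity read as ammonia production by the indophenol method; percent inhibition recorded.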

[2] = biological target: T1, Urease subunit alpha/Urease subunit beta (Helicobacter pylori (strain ATCC 700392 / 26695) (Campylobacterpylori), UniProt P69996); experiment: Inhibition of Helicobacter pylori ATCC 43504 urease after 3 hrs pre-incubation
Summary of the method: (§1)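 Urease source: H. pylori ATCC 43504 grown 24 h at 37 °C, microaerobic (5% O2, 10% CO2, 85% N2), in brucella broth with 10% heat-inactivated horse serum. Enzyme (4 U) preincubated with test compound 3 h at room temperature. Ammonia production read by the indophenol method. IC50 values from triplicate measurements, reported as mean ± SD.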

[3] = biological target: T1, Urease subunit alpha/Urease subunit beta; experiment: Inhibition of Helicobacter pylori ATCC 43504 urease in presence of 0.4 mM 2-mercaptoethanol after 3 hrs pre-incubation; summary of the method: as §1
[4] = biological target: T1, Urease subunit alpha/Urease subunit beta; experiment: Inhibition of Helicobacter pylori ATCC 43504 urease in presence of 0.4 mM dithiothreitol after 3 hrs pre-incubation; summary of the method: as §1

T1 sequence (P69996 whole entry): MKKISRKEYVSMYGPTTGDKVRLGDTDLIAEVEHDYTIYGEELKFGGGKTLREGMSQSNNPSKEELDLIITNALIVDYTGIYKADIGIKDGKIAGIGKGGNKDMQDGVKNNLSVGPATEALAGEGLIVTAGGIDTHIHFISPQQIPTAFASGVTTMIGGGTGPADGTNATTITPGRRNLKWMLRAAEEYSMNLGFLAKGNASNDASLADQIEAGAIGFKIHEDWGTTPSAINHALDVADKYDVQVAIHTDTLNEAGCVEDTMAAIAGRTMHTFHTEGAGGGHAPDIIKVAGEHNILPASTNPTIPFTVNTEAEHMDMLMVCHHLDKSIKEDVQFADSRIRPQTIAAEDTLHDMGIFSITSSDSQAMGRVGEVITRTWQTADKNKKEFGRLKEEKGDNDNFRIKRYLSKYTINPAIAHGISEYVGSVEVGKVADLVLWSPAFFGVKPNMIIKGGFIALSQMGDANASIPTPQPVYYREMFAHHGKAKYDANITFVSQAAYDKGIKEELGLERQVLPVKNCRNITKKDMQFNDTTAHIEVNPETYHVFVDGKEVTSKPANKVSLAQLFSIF
T1 sequence (P14916 whole entry, further chain): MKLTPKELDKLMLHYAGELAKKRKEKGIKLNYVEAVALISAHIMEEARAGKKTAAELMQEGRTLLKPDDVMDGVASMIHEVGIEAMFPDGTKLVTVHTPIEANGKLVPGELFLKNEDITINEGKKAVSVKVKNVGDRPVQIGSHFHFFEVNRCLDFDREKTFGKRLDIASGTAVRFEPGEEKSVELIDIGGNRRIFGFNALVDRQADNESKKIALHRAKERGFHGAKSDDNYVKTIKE
Sequence of Urease subunit alpha/Urease subunit beta (Helicobacter pylori (strain ATCC 700392 / 26695) (Campylobacterpylori)) (P14916 whole entry, looked up): as the sequence (P14916 whole entry, further chain) above
Sequence of Urease subunit alpha/Urease subunit beta (Helicobacter pylori (strain ATCC 700392 / 26695) (Campylobacterpylori)) (P69996 whole entry, looked up): as the sequence (P69996 whole entry) above

Compound	inhibition [1]	IC50 [2] [µM]	IC50 [3] [µM]	IC50 [4] [µM]
CC(=O)c1ccc(O)cc1O	14%			
COc1ccc(CC(O)c2ccc(OC)c(OC)c2O)cc1 (configuration not stated)	42%			
CC(=O)c1ccc(O)c(O)c1O	38%			
O=c1c(-c2ccc(O)cc2)coc2c(O)c(O)ccc12	81.7%	140	> 1480	> 1480
Oc1ccc(CCc2ccc(O)c(O)c2O)cc1	94.5%	30	71	53
CC(=O)NO [ACETOHYDROXAMIC ACID]		17	19	18

Continued, in another order:

inhibition [1]	Compound	IC50 [2] [µM]	IC50 [3] [µM]	IC50 [4] [µM]
14%	COc1ccc(CC(=O)c2ccc(O)cc2O)cc1			
41%	CC(=O)c1ccc(O)c(O)c1			
17%	COc1c(O)cc(O)c(C(=O)Cc2ccc(O)cc2)c1O			
39%	O=C(Cc1ccc(O)cc1)c1ccc(O)c(O)c1			
44%	COc1ccc(CC(=O)c2ccc(O)c(O)c2O)cc1			
51%	O=C(Cc1ccc(O)cc1)c1ccc(O)c(O)c1O			
23% and 36%	COc1c(O)cc(O)c2c(=O)c(-c3ccc(O)cc3)coc12			
16%	O=C(Cc1ccc(O)cc1)c1ccc(O)cc1O			
